Calls of active or inactive are those of the source. No cut-off for these calls is given here.
What was measured:
Mesenchymal stem cells [1] = assay: Induction of adipogenesis differentiation in human Mesenchymal stem cells at 10 uM incubated for 21 days by […] staining-based microscopic analysis; format: functional, cell-based; settings: time 21.0 day
Mus musculus [2] = assay: Antiosteoporotic activity against OVX-induced bone loss C57BL/6 mouse model assessed as increase in ratio of bone volume to total volume at 10 mg/kg, po for 6 weeks by microcomputed tomography method relative to sham treated control; format: functional, organism-based
Outline: (§1)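 Female C57BL/6 mice ovariectomized at 12 weeks of age; sham-operated group kept ovaries intact. After recovery, daily oral gavage of compound or vehicle for 6 weeks, sacrifice at 22 weeks of age. Distal femur trabecular structure analysed by micro-computed tomography, including bone volume/total volume, compared with sham mice; GW0742 as positive control.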

[3] = Glutathione reactivity at pH 7.4 assessed as compound remaining measured after 24 hrs by LC-MS/MS method; format: physicochemical; settings: pH 7.4, 24 h
Outline: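 Substrate incubated in triplicate with 10-fold excess glutathione in pH 7.4 phosphate buffer containing 50% methanol at 25 °C for up to 24 h. Substrate loss followed at several time points by LC-MS/MS, which also confirmed the structure of glutathione conjugates.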

Mus musculus [4] = assay: Antiosteoporotic activity against OVX-induced bone loss C57BL/6 mouse model assessed as increase in trabecular bone density at 10 mg/kg, po for 6 weeks by microcomputed tomography method relative to sham treated control; format: functional, organism-based; outline: as §1
Mesenchymal stem cells [5] = assay: Induction of adipogenesis differentiation in human Mesenchymal stem cells at 1 uM incubated for 21 days by […] staining-based microscopic analysis; format: functional, cell-based; settings: time 21.0 day
[6] = target: T1, Peroxisome proliferator-activated receptor gamma (Homo sapiens, UniProt P37231); assay: Agonist activity at human PPARgamma transfected in COS-7 cells assessed luciferase activity measured after 24 hrs by cell based luciferase transactivation assay
T1 sequence (P37231 whole entry): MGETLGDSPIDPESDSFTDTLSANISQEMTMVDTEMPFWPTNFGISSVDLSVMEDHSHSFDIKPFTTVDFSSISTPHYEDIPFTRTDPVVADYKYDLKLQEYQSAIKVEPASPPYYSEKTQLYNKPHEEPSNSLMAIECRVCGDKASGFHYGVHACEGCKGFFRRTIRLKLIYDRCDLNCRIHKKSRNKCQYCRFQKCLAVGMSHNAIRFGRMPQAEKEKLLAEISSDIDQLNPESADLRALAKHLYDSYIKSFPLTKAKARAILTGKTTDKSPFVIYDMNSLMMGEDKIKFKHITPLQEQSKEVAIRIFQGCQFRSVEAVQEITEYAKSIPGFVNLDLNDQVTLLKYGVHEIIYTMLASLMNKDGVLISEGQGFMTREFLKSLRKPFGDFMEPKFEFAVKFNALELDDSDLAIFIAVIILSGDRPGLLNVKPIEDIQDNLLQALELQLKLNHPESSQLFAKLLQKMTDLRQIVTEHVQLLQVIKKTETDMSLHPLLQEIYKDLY

[7] = target: T2, Peroxisome proliferator-activated receptor alpha (Homo sapiens) (UniProt Q07869); assay: Agonist activity at human PPARalpha transfected in COS-7 cells assessed maximum luciferase activity measured after 24 hrs by cell based luciferase transactivation assay relative to gemfibrozil; settings: filed as agonist
T2 sequence (whole entry): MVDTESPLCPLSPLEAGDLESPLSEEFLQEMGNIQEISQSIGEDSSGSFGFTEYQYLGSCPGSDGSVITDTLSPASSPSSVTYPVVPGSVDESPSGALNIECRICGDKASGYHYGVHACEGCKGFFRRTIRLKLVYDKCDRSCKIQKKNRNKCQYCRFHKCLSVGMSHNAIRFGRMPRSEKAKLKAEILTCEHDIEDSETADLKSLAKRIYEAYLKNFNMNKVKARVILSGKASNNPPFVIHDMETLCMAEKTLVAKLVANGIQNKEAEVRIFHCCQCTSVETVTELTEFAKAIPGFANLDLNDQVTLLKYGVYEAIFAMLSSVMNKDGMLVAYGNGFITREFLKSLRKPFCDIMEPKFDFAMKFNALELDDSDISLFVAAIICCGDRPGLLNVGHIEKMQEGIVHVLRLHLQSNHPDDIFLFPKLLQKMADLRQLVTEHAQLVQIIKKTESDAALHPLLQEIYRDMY
Outline: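 Transient transfection of COS-7 cells with human PPARα, PPARγ or PPARδ plus luciferase reporter; constitutive Renilla luciferase also read. […] Three or more independent experiments in triplicate (N ≥ 9).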

[8] = Toxicity in OVX-induced bone loss C57BL/6 mouse model assessed as change in body weight at 10 mg/kg, po for 6 weeks; format: organism-based; settings: in vivo, 1008 h
Outline: (§2)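 OVX C57BL/6 females (surgery at 12 weeks, sham controls) dosed daily by oral gavage for 6 weeks. Gross toxicity monitored during dosing as weight, behaviour, eating and other habits versus controls.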

Mesenchymal stem cells [9] = assay: Induction of osteogenesis differentiation in human Mesenchymal stem cells at 20 uM incubated for 21 days by Alizarin Red S staining-based microscopic analysis; format: functional, cell-based; settings: time 21.0 day
[10] = target: T3, Peroxisome proliferator-activated receptor alpha (Homo sapiens, UniProt Q07869); assay: Agonist activity at human PPARalpha transfected in COS-7 cells assessed luciferase activity measured after 24 hrs by cell based luciferase transactivation assay
T3 sequence (Q07869 whole entry): T2 sequence (whole entry)
Outline: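 Transient transfection of COS-7 cells with human PPARα, PPARγ or PPARδ plus luciferase reporter; constitutive Renilla luciferase also read. Three or more independent experiments in triplicate (N ≥ 9).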

[11] = target: T4, Peroxisome proliferator-activated receptor delta (Homo sapiens, UniProt Q03181); assay: Agonist activity at human PPARdelta transfected in COS-7 cells assessed luciferase activity measured after 24 hrs by cell based luciferase transactivation assay
T4 sequence (Q03181 whole entry): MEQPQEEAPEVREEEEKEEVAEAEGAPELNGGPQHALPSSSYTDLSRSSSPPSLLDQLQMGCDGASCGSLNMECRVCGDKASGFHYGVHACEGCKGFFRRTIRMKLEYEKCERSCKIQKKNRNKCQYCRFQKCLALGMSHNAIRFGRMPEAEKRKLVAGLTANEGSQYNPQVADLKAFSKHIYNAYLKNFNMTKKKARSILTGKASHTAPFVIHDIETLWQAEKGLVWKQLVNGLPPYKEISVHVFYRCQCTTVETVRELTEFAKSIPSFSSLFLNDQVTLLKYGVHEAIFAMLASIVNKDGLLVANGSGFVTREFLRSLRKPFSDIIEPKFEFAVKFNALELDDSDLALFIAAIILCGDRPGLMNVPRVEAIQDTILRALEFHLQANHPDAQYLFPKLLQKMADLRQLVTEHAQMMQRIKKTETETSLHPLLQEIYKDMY

[12] = Toxicity in OVX-induced bone loss C57BL/6 mouse model assessed as change in eating at 10 mg/kg, po for 6 weeks; format: organism-based; settings: in vivo, 1008 h; outline: as §2
Mesenchymal stem cells [13] = assay: Induction of adipogenesis differentiation in human Mesenchymal stem cells at 20 uM incubated for 21 days by […] staining-based microscopic analysis; format: functional, cell-based; settings: time 21.0 day
Mesenchymal stem cells [14] = assay: Induction of osteogenesis differentiation in human Mesenchymal stem cells at 1 uM incubated for 21 days by Alizarin Red S staining-based microscopic analysis; format: functional, cell-based; settings: time 21.0 day
Mesenchymal stem cells [15] = assay: Induction of osteogenesis differentiation in human Mesenchymal stem cells at 10 uM incubated for 21 days by Alizarin Red S staining-based microscopic analysis; format: functional, cell-based; settings: time 21.0 day
[16] = Toxicity in OVX-induced bone loss C57BL/6 mouse model assessed as change in behaviour at 10 mg/kg, po for 6 weeks; format: organism-based; settings: in vivo, 1008 h; outline: as §2
[17] = test system: COS-7 (Chlorocebus aethiops); assay: Cytotoxicity against COS-7 cells expressing human PPARdelta assessed as morphological changes at lower concentration by microscopy analysis; settings: monkey
Mesenchymal stem cells [18] = assay: Cytotoxicity against human Mesenchymal stem cells expressing human PPARdelta assessed as morphological changes at 50 uM by microscopy analysis; format: cell-based
[19] = Cytotoxicity against human HEK293T/17 cells assessed as reduction in cell viability incubated for 24 hrs by MTT assay; format: cell-based; settings: hek293t/17, 24 h
Outline: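 HEK 293T/17 cultures were exposed to drug for 24 h and viability was read by standard MTT. Doses came from serial dilution in medium, top dose 100 μM. Controls were medium only, a DMSO vehicle at its highest level (0.1% in medium before adding to cells), and H2O2 as a toxic control. Runs were in quadruplicate (N = 4), reported as mean with SD and compared to 0 μM by two-tailed P.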

[20] = Cytotoxicity against human HEK293T/17 cells assessed as reduction in cell viability at 10 to 100 uM measured after 72 hrs by MTT assay; format: cell-based; settings: hek293t/17, 72 h, dose 10-100 µM
Outline: (§3)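 HEK 293T/17 cultures exposed to agent for 24 h or 72 h; viability by MTT. Controls: H2O2 (toxic positive), plain medium, vehicle at 0.1% DMSO corresponding to the 100 μM dose; doses by serial dilution in medium. Quadruplicate (N = 4), mean with SD; two-tailed P versus 0 μM. Viability <70% taken as relevant to human toxicity.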

L929 [21] = assay: Cytotoxicity against mouse L929 cells assessed as reduction in cell viability at 1 to 100 uM measured after 72 hrs; format: cell-based; settings: l929, 72 h, dose 1-100 µM
L929 [22] = assay: Cytotoxicity against mouse L929 cells assessed as reduction in cell viability at 100 uM; format: cell-based; settings: l929, 100 µM
[23] = Cytotoxicity against human HEK293T/17 cells assessed as reduction in cell viability at 10 to 100 uM measured after 24 hrs by MTT assay; format: cell-based; settings: hek293t/17, 24 h, dose 10-100 µM; outline: as §3
[24] = test system: PPARdelta (human, expressed in COS-7 cells); assay: Cell toxicity index, ratio of CT50 to EC50 for agonist activity at human PPARdelta expressed in COS-7 cells; settings: monkey
Mus musculus [25] = assay: Antiosteoporotic activity against OVX-induced bone loss C57BL/6 mouse model assessed as increase in microarchitectures at 10 mg/kg, po for 6 weeks by microcomputed tomography method relative to sham treated control; format: functional, organism-based; outline: as §1

Compound	Activity (Mesenchymal stem cells [1])	Activity (Mus musculus [2])	Stability [3]	Activity (Mus musculus [4])	Activity (Mesenchymal stem cells [5])	EC50 ([6]; read-out: EC50)	Emax [7]	Activity [8]	Activity (Mesenchymal stem cells [9])	EC50 ([10]; read-out: EC50)	EC50 [11]	Activity [12]	Activity (Mesenchymal stem cells [13])	Activity (Mesenchymal stem cells [14])	Activity (Mesenchymal stem cells [15])	Activity [16]	Activity [17]	Activity (Mesenchymal stem cells [18])	Activity [20]	Activity (L929 [21])	also measured
Cc1nc(-c2ccc(C(F)(F)F)c(F)c2)sc1COc1ccc(/C=C/C(=O)O)cc1	Active	Active	Stable	Active	inactive	13.2 µM	346%	Toxic	Active	51.3 µM	0.0959 µM	Toxic	inactive	Active	Active	Toxic	–	–	–	–	–
Cc1nc(-c2ccc(C(F)(F)F)cc2)sc1COc1ccc(/C=C/C(=O)O)cc1	–	–	–	–	Active	–	135%	–	–	2.23 µM	0.274 µM	–	–	Active	–	–	Non-Toxic	Toxic	–	–	EC50 ([6]; cos-7): Not Active
Cc1cc(SCc2sc(-c3ccc(C(F)(F)F)c(F)c3)nc2C)ccc1OCC(=O)O	inactive	–	–	Active	inactive	9.53 µM	> 108%	–	–	2.5 µM	–	–	–	Active	Active	–	–	Toxic	Toxic	Toxic	Activity [19]: Toxic; Activity (L929 [22]): Toxic
Cc1cc(N(C)Cc2sc(-c3ccc(C(F)(F)F)cc3)nc2C)ccc1/C=C/C(=O)O	inactive	Active	Stable	Active	inactive	–	–	Toxic	Active	–	0.335 µM	Toxic	inactive	Active	Active	Toxic	Non-Toxic	Toxic	Toxic	Toxic	Activity [23]: Toxic; EC50 ([6]; cos-7): Not Active; selectivity ratio [24]: 250; Activity (Mus musculus [25]): Active; EC50 ([10]; cos-7): Not Active; Activity (L929 [22]): Non-Toxic
Cc1nc(-c2ccc(C(F)(F)F)c(F)c2)sc1CSc1ccc(/C=C/C(=O)O)cc1	inactive	Active	Stable	–	inactive	1.3 µM	163%	Toxic	Active	0.915 µM	0.134 µM	Toxic	inactive	Active	Active	Toxic	–	–	Toxic	Toxic	selectivity ratio [24]: 1350; Activity (Mus musculus [25]): Active; Activity (L929 [22]): Toxic
Cc1nc(-c2ccc(C(F)(F)F)cc2)sc1CN(C)c1ccc(/C=C/C(=O)O)cc1	Active	Active	Stable	Active	inactive	24.7 µM	44%	Toxic	Active	0.947 µM	0.199 µM	Toxic	Active	Active	Active	Toxic	Non-Toxic	Toxic	–	–	Activity (Mus musculus [25]): Active
